# Screens: PubChem, The Scripps Research Institute Molecular Screening Center
# Sampled rows, rich in hits. Any-hit rate of the full collection: about 1.9%.
# NPY-Y1 PAM-ag = human NPY-Y1 potentiation or agonism, primary screen; NPY-Y1 expressing cells, potentiator/agonist activation; activation, % at 3.6 µM; 220,000 compounds, 0.37% hits; AID 1304; in the data active means activation above about 33%, passing the limit was not always enough;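 further: cells stimulated with NPY at EC10 then isoproterenol at EC100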
# Target sequence (P25929 whole entry, looked up): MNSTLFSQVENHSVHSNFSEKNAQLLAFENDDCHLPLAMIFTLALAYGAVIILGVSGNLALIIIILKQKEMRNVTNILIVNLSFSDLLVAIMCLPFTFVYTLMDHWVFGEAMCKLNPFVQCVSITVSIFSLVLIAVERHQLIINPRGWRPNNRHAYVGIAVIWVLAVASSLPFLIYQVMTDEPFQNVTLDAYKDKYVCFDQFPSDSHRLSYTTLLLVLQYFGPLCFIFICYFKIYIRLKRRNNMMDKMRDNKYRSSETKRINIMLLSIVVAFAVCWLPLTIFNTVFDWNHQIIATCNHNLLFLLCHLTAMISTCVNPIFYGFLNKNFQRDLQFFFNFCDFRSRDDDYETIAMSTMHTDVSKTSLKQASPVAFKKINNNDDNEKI
# NPY2 pot ag = potentiates or activates human NPY-Y2 receptor. P49146. cells expressing NPY-Y2, potentiator/agonist read-out. activation, % at 3.6 µM. 220,000 compounds, 0.45% hits. AID 1359; in the data active means activation above about 27%;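 further: cells stimulated with NPY near EC25 plus isoproterenol at EC100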
# NPY-Y1 antag = NPY-Y1 (human) receptor antagonism; inhibition, % at 3.6 µM; P25929; 200,000 compounds, 1% hits; HEK293-CNG Y1 cells, membrane potential fluorescence; NPY at EC95, then isoproterenol;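 active means inhibition above the campaign mean inhibition of all tested compounds plus 3 SD, cut at about 20% in these data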
#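 Material: HEK293 Y1/CNG channel cell line; also added: NPY (25 nM), isoproterenol (1 µM), Ro 20-1724 (25 µM); doses: one concentration, 3.6 µM, in 0.4% DMSO; schedule: compound incubation 1 h at room temperature, readout 45 min post-stimulation; technique: membrane potential fluorescence; measure: fluorescence ratio normalized to % inhibition between controls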
# NPY-Y2 antag = NPY-Y2 (human) receptor antagonism; inhibition, % at 2.7 µM; NPY-Y2 expressing cells, antagonist mode; 140,000 compounds, 0.99% hits; P49146
# NPY-Y1 ant conf = confirmation of human neuropeptide Y receptor Y1 antagonists. 1,200 compounds, 21% hits. AID 1254. shares compounds with NPY-Y1 antag. inhibition, % at 3.6 µM. HEK293-CNG NPY-Y1, membrane potential fluorescence, cAMP; NPY challenge against isoproterenol-raised cAMP; in the data active means inhibition above about 20%
# NPY2 antag ctr = counter-screen for NPY-Y1 antagonists: human NPY-Y2 antagonism. shares compounds with NPY-Y1 antag. HEK293 NPY-Y2 CNG membrane potential fluorescence; cells given NPY, then isoproterenol. inhibition, % at 3.6 µM. 1,200 compounds, 28% hits
# Hits are given with their value; i = inactive; nt = no result shown. Unless noted, no stated cut-off is given here; in the data, active means inhibition above about 17%; inactive means the rest.
SMILES,NPY-Y1 PAM-ag,NPY2 pot ag,NPY-Y1 antag,NPY-Y2 antag,NPY-Y1 ant conf,NPY2 antag ctr
CC1=CC(C)(C)N(C(=O)c2ccccc2)c2ccc(C)cc21,i,i,i,i,nt,nt
COc1cccc(-c2nn(-c3ccccc3)cc2CN(C)Cc2c(C)nc3ccccn23)c1,i,i,23.2,nt,i,i
N#Cc1nc(-c2ccc(F)cc2)oc1NCc1cccc2c1OCO2,i,i,21.5,i,i,i
O=C1CCC(c2ccccc2)=NN1,i,i,i,nt,nt,nt
Brc1ccc(-c2noc(COc3ccc4ccccc4c3)n2)o1,i,i,29.4,i,i,i
Cc1ccc(CNc2oc(-c3ccco3)nc2C#N)cc1,i,i,i,i,nt,nt
CCOC(=O)c1cc(C(=O)OCC)c2cc(Br)ccc2n1,i,i,i,i,nt,nt
CCOC(=O)N/N=C(/C)c1cccc(-n2cnnn2)c1,i,i,i,nt,nt,nt
CCOc1cc(NC(=S)NCC2CCCO2)c(OCC)cc1NC(=O)CC(C)C (centres undefined),i,i,i,nt,nt,nt
Cc1cccc(NC(=O)c2cc(Cl)nc3ccccc23)c1,i,i,24,i,i,i
Cc1cccc2nc(-c3cccnc3)c(NCCC(C)C)n12,i,i,21.8,nt,i,i
COc1ccc(-c2noc(CN3CCCCC3c3nccn3C)n2)cc1 (centres undefined),i,i,42.4,nt,29.5,i
N#Cc1c(NC(=O)C2CC(c3ccccc3Cl)=NO2)sc2c1CCC2 (centres undefined),i,i,i,i,nt,nt
COc1ccc(/C=N/NC(=O)COc2ccc(Cl)cc2Cl)cc1Cn1nc(C)cc1C,i,i,i,i,nt,nt
c1ccc2c(c1)CC/C2=N/Nc1nc2ccccc2[nH]1,i,i,26.4,nt,20.4,20.8
CCCCCCn1ccc(=N)cc1,i,i,i,i,nt,nt
Cc1c(N2C(=O)CSC2=S)c(=O)n(-c2ccccc2)n1C,i,i,26.1,nt,i,i
CC(=O)C1C(c2ccc([N+](=O)[O-])cc2)c2c(noc2C)CC1(C)O (centres undefined),i,i,nt,nt,nt,nt
CCS(=O)(=O)N1CCN(CC(=O)NC2CCCCC2)CC1,i,i,i,nt,nt,nt
O=C(CCCOc1ccccc1)Nc1ccncc1,i,i,i,i,nt,nt
COc1ccccc1NC(=S)N(Cc1ccccc1)Cc1cccs1,i,i,27,nt,i,i
CC1OC(Nc2cccc3ccccc23)C(O)C(O)C1O (centres undefined),i,i,i,i,nt,nt
Clc1ccc(-c2nnc3c4ccccc4nc(N4CCOCC4)n23)cc1Cl,i,i,21,i,i,i
Cc1cccc(C)c1NC(=O)c1c(C)nn(-c2ccccc2)c1Cl,i,i,32.4,i,i,i
CCn1nc(NS(=O)(=O)c2ccccc2)c2cc3cccc(C)c3nc21,i,i,i,i,nt,nt
SMILES,NPY-Y1 PAM-ag,NPY2 pot ag,NPY-Y1 antag,NPY-Y2 antag,NPY-Y1 ant conf,NPY2 antag ctr
COc1cc(COCC(O)CN2CCN(CCN3C(=O)c4cccc5cccc(c45)C3=O)CC2)cc(OC)c1OC (centres undefined),i,i,i,i,nt,nt
O=C(/C=C/c1ccc(Cl)cc1)NCCSc1ccccc1,i,i,29,i,20,43
Cc1cc(C)c(S(=O)(=O)Nc2ccc3c4c(cccc24)CC3)c(C)c1,i,i,22.8,i,i,37.2
COC(=O)c1ccc(C2C(Oc3ccc(OC)cc3)C(=O)N2CCc2ccc(OC)c(OC)c2)cc1 (centres undefined),i,i,i,i,nt,nt
FC(F)(F)c1cc(-c2ccco2)nc(-n2nc(C(F)(F)F)cc2C2CC2)n1,i,i,21,i,i,i
N#Cc1c(N2CCN(C(=O)c3ccccc3)CC2)nc(-c2ccccc2)c2c1CCCC2,i,i,26.7,i,i,i
Cc1ccc(NC(=O)OCc2cn(-c3ccc(Cl)cc3)nn2)cc1,i,i,29,i,i,18
Cc1cc(CN(C)C(=O)CC2C(=O)NCCN2Cc2c(F)cccc2Cl)on1 (centres undefined),i,i,nt,nt,nt,nt
OCCNc1ncnc2c1c(-c1ccccc1)c(-c1ccccc1)n2Cc1ccco1,i,i,i,i,nt,nt
CCC(C)(C)n1nnnc1C(c1ccc(OC)c(OC)c1)N1CCN(c2ccccc2)CC1 (centres undefined),i,i,i,i,nt,nt
O=C(/C=C/c1cccc([N+](=O)[O-])c1)NCCSCc1ccc(Cl)cc1,i,i,i,i,nt,nt
CCN(CC)C(=O)CSc1nc(N)c(C#N)c(-c2cccs2)c1C#N,i,i,i,i,nt,nt
CS(=O)(=O)c1nc(-c2ccco2)cc(C(F)(F)F)n1,i,i,24,i,i,46
COc1ccc(Oc2c(Cl)cnn(-c3ccc(C)cc3)c2=O)cc1,i,i,i,i,nt,nt
CCCc1cc(C(=O)OC)c(NC(=O)c2cc(C)on2)s1,i,i,20,i,i,i
CC(Sc1nnc(-c2cccs2)n1Cc1ccccc1)C(=O)NCc1ccc2c(c1)OCO2 (centres undefined),i,i,24,i,i,i
CC(C)Cn1cc(C(=O)N2CCC(C)CC2)c2c3ccccc3n(C)c2c1=O,i,i,23.0,nt,i,i
CCCn1c(NC(=O)c2ccc(Cl)c(S(=O)(=O)N3CCCC3)c2)nc2ccccc21,i,i,22.1,i,i,21.6
COc1ccc(C(=O)C2CCCN(Cc3cccn3-c3ccc(Cl)cn3)C2)c(OC)c1 (centres undefined),i,i,50.2,nt,29.1,31.5
COc1ccc(CN2CCN(S(=O)(=O)c3ccc(NC(C)=O)cc3)CC2)c(OC)c1OC,i,i,i,nt,nt,nt
COc1ccc(C)cc1NC(=O)C(NC(=O)c1cc(OC)c(OC)c(OC)c1)C(C)C (centres undefined),i,i,i,nt,nt,nt
Cc1ccc(-n2cccn2)c(CN2CCCC(C(=O)c3sccc3C)C2)c1 (centres undefined),i,i,72.2,nt,32.0,37.8
Cn1ccnc1C1CCCCN1Cc1nc(-c2ccc3c(c2)OCO3)no1 (centres undefined),i,i,42.3,nt,26.6,i
COc1ccc(N=Nc2nc3cc(Br)c(Br)cc3n2C)c(OC)c1,i,i,i,i,nt,nt
O=C(Nc1cccc(Cl)c1N1CCCC1)c1ccc([N+](=O)[O-])o1,i,i,i,nt,nt,nt
SMILES,NPY-Y1 PAM-ag,NPY2 pot ag,NPY-Y1 antag,NPY-Y2 antag,NPY-Y1 ant conf,NPY2 antag ctr
Cc1ccc(Cl)cc1N1CCN(Cc2nnnn2Cc2ccco2)CC1,i,i,i,i,nt,nt
CCOC(=O)c1sc(N(Cc2ccccc2)C(=O)CSc2ncn[nH]2)nc1C,i,i,i,i,nt,nt
Cn1c(SCC(=O)NNC(=O)Cc2ccccc2)nc2ccccc2c1=O,i,i,i,nt,nt,nt
COC(=O)c1sc(N)c(C(=O)OC)c1CSc1nc2sc3c(c2c(=O)n1C)CCC3,i,i,i,i,nt,nt
CCC(C)(C)n1nnnc1C(c1ccncc1)N1CCC(C)CC1 (centres undefined),i,i,i,i,nt,nt
COC(=O)c1ccc(C)c(NC(=O)C2COc3ccccc3O2)c1 (centres undefined),i,i,i,i,nt,nt
N=c1n(CCN2CCOCC2)c2ccccc2n1Cc1ccccc1Br,i,i,20.6,i,i,i
CCCCOC(=O)C[N+](C)(C)CCOC1CC2CCC1(C)C2(C)C (centres undefined),i,i,28,i,i,i
CCCOc1ccc(Cn2c(=O)oc3ccc(C)cc32)cc1OC,i,i,32,i,i,i
CCN(CC)C(=O)CSc1ncccc1-c1nc2ccccc2[nH]1,i,i,i,nt,nt,nt
CC(C)Nc1ccc(Cl)cc1[N+](=O)[O-],i,i,nt,nt,nt,nt
